According to ChEMBL document CHEMBL3112522, “Bicyclic brominated furanones: a new class of quorum sensing modulators that inhibit bacterial biofilm formation” (Bioorg Med Chem, 2014):
The source made the active and inactive calls. The calls are words filed in the database; no cut-off is given here.

What was measured:
[1] = system: Escherichia coli; assay: Antibacterial activity against Escherichia coli RP437 expressing red fluorescence protein assessed as inhibition of biofilm formation measured as reduction in surface area at 200 uM after 24 hrs by confocal laser scanning microscopic analysis; type: functional, organism-based
How it was run: (§1)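 E. coli RP437 (pRSH103, red fluorescent; grown in LB with 10 µg/mL tetracycline) formed biofilms on 316 stainless-steel coupons with 200 µM compound or 0.4% DMSO control, static, 37 °C, 24 h. Coupons rinsed three times in 0.9% NaCl, then imaged by CLSM. COMSTAT gave biomass, mean thickness and surface area from z-stacks at four locations, normalized to the BF-free control. Four replicates.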

[2] = system: Escherichia coli; assay: Antibacterial activity against Escherichia coli RP437 expressing red fluorescence protein assessed as inhibition of biofilm formation measured as reduction in mean thickness of biofilm at 200 uM after 24 hrs by confocal laser scanning microscopic analysis; type: functional, organism-based; how it was run: as §1
[3] = system: Escherichia coli; assay: Antibacterial activity against Escherichia coli RP437 expressing red fluorescence protein assessed as inhibition of biofilm formation measured as reduction in biomass at 200 uM after 24 hrs by confocal laser scanning microscopic analysis; type: functional, organism-based; how it was run: as §1
[4] = system: SK-N-SH; assay: Cytotoxicity against human SK-N-SH cells assessed as cell survival at 100 uM incubated for 1 hr followed by compound washout measured up to 48 hrs by CCK-8 assay; type: cell-based
How it was run: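 SK-N-SH cells seeded at 5×10^4 cells/mL (100 µL) in EMEM with 10% FBS and allowed to adhere 24 h. Exposed 1 h to 100 µM compound or DMSO control, washed twice, then allowed to recover 0, 24 or 48 h. Live cells measured by CCK-8 at A450. Survival = (sample − medium)/(control − medium) × 100.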

[5] = Cytotoxicity against human SK-N-SH cells assessed as cell survival at 400 uM incubated for 1 hr followed by compound washout measured after 48 hrs by CCK-8 assay relative to control; type: cell-based; settings: read-out: Survival
How it was run: (§2)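 SK-N-SH cells were grown in EMEM with 10% FBS, penicillin/streptomycin and 2.0 mM L-glutamine at 37 °C, 5% CO2. Wells were seeded at 5×10^4 cells/mL and left 24 h to adhere. Cells were exposed for 1 h in fresh medium, with DMSO-matched controls, then washed twice. After 0, 24 or 48 h recovery, CCK-8 A450 was read. Survival = (sample−medium)/(control−medium)×100.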

[6] = Cytotoxicity against human SK-N-SH cells assessed as cell survival at 400 uM incubated for 1 hr followed by compound washout measured after 24 hrs by CCK-8 assay relative to control; type: cell-based; settings: read-out: Survival; how it was run: as §2
[7] = Cytotoxicity against human SK-N-SH cells assessed as cell survival at 400 uM incubated for 1 hr followed by compound washout measured immediately by CCK-8 assay relative to control; type: cell-based; settings: read-out: Survival; how it was run: as §2
[8] = system: Pseudomonas aeruginosa; assay: Inhibition of quorum sensing system in Pseudomonas aeruginosa PAO-JP2 assessed as reduction of elastase B production at 300 uM after 24 hrs by congo-red staining-based assay relative to control
How it was run: (§3)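 PAO-JP2 grown in PTSB at 37 °C, subcultured at OD600 0.05 with 5 µM 3-oxo-C12-HSL and 10 µM C4-HSL ± compound, shaken at 250 rpm for 24 h. Filtered supernatant (100 µL) incubated with Elastin-Congo red (4.5 mg in 900 µL Tris-HCl pH 7.2, 1 mM CaCl2) for 24 h at 37 °C, stopped with EDTA. A490 read minus bacteria-free blank, normalized to control. Four replicates.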

[9] = target: T1, HTH-type quorum-sensing regulator RhlR (Pseudomonas aeruginosa (strain ATCC 15692 / PAO1 / 1C / PRS 101 / LMG12228)) (UniProt P54292); assay: Agonist activity at RhlR in Pseudomonas aeruginosa PAO-JP2 expressing RhlI assessed as effect on GFP production at 50 to 300 uM after 24 hrs by fluorescence assay in presence of 3-oxo-C12-HSL and C4-HSL relative to control
T1 sequence (whole entry): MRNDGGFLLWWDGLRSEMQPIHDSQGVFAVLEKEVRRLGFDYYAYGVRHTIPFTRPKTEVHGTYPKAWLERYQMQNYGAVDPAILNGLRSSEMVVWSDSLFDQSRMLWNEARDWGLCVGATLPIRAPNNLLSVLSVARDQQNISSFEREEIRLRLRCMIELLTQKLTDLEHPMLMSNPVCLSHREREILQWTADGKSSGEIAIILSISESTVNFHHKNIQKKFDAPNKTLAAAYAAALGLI
How it was run: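 PAO-JP2 (prhlI-LVAgfp) grown in M9 with 300 µg/mL carbenicillin to OD600 0.1, dosed with 1 µM 3-oxo-C12-HSL and 10 µM C4-HSL ± compound, shaken at 250 rpm and 37 °C for 24 h. GFP read at ex 500/em 540 nm, M9 background subtracted, divided by OD600 and normalized to the BF-free control. Four replicates.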

[10] = target: T1, HTH-type quorum-sensing regulator RhlR (Pseudomonas aeruginosa (strain ATCC 15692 / PAO1 / 1C / PRS 101 / LMG12228)); assay: Agonist activity at RhlR in Pseudomonas aeruginosa PAO1 expressing RhlI assessed as stimulation of GFP production at 300 uM after 24 hrs by fluorescence assay relative to control
How it was run: (§4)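 PAO1 (prhlI-LVAgfp) grown in M9 with 300 µg/mL carbenicillin to OD600 0.1, exposed to compound at 50, 150 or 300 µM for 24 h at 37 °C with shaking at 250 rpm. Fluorescence read at ex 500/em 540 nm, M9 background subtracted, divided by OD600 and normalized to the BF-free control. Four replicates.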

[11] = target: T1, HTH-type quorum-sensing regulator RhlR (Pseudomonas aeruginosa (strain ATCC 15692 / PAO1 / 1C / PRS 101 / LMG12228)); assay: Agonist activity at RhlR in Pseudomonas aeruginosa PAO1 expressing RhlI assessed as stimulation of GFP production at 150 uM after 24 hrs by fluorescence assay relative to control; how it was run: as §4
[12] = target: T2, Transcriptional activator protein LasR (Pseudomonas aeruginosa (strain ATCC 15692 / PAO1 / 1C / PRS 101 / LMG12228)) (UniProt P25084); assay: Antagonist activity at LasR in Pseudomonas aeruginosa PAO-JP2 expressing LasI assessed as inhibition of GFP production at 50 to 300 uM after 24 hrs by fluorescence assay in presence of 3-oxo-C12-HSL
T2 sequence (whole entry): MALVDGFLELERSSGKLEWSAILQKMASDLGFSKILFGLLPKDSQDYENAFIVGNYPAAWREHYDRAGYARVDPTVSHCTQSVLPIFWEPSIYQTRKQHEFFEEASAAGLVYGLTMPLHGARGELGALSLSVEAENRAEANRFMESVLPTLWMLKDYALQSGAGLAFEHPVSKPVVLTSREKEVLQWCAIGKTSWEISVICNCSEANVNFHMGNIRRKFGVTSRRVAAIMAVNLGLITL
How it was run: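 PAO-JP2 (plasI-LVAgfp) grown in M9 with 300 µg/mL carbenicillin to OD600 0.1, given 1 µM 3-oxo-C12-HSL ± compound at varied concentrations, incubated 24 h at 37 °C with shaking at 250 rpm. GFP read at ex 500/em 540 nm, M9 background subtracted, divided by OD600 and normalized to the BF-free control. Four replicates.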

[13] = target: T2, Transcriptional activator protein LasR (Pseudomonas aeruginosa (strain ATCC 15692 / PAO1 / 1C / PRS 101 / LMG12228)); assay: Antagonist activity at LasR in Pseudomonas aeruginosa PAO1 expressing LasI assessed as inhibition of GFP production at 50 to 300 uM after 24 hrs by fluorescence assay relative to control
[14] = system: Escherichia coli; assay: Toxicity in Escherichia coli RP437 assessed as planktonic growth inhibition at 200 uM after 24 hrs; type: organism-based; settings: in vivo
How it was run: (§5)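 E. coli RP437 in LB at 37 °C, started at OD600 0.05 in 96-well plates with 200 µM compound (DMSO stock), shaken at 250 rpm. OD600 read at 0, 2, 4, 6, 8, 10, 12 and 24 h, normalized to the BF-free control. Six replicates.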

[15] = system: Pseudomonas aeruginosa; assay: Toxicity in Pseudomonas aeruginosa PAO1 assessed as planktonic growth inhibition at 400 uM after 24 hrs; type: organism-based; settings: in vivo
[16] = system: Pseudomonas aeruginosa; assay: Antibacterial activity against Pseudomonas aeruginosa PAO1 assessed as inhibition of biofilm formation incubated for 24 hrs followed by compound-washout measured after 30 mins by crystal-violet staining-based colorimetric assay; type: functional, organism-based
How it was run: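 P. aeruginosa subcultured at OD600 0.1 in LB with compound (DMSO stock) in 96-well polystyrene plates, stationary, 37 °C, 24 h. Wells washed and dried 30 min, stained with 0.1% crystal violet for 30 min, washed, dye solubilized in 95% EtOH, A540 read. Values are (sample − medium)/(DMSO control − medium) × 100. Four replicates.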

[17] = system: Escherichia coli; assay: Antibacterial activity against Escherichia coli RP437 expressing red fluorescence protein assessed as inhibition of biofilm formation at 200 uM after 24 hrs by confocal laser scanning microscopic analysis; type: functional, organism-based; how it was run: as §1
[18] = system: Pseudomonas aeruginosa; assay: Antibacterial activity against Pseudomonas aeruginosa PAO1 expressing green fluorescence protein assessed as inhibition of biofilm formation measured as reduction in surface area at 400 uM after 24 hrs by confocal laser scanning microscopic analysis relative to control; type: functional, organism-based
[19] = system: Pseudomonas aeruginosa; assay: Antibacterial activity against Pseudomonas aeruginosa PAO1 expressing green fluorescence protein assessed as inhibition of biofilm formation measured as reduction in mean thickness of biofilm at 400 uM after 24 hrs by confocal laser scanning microscopic analysis relative to control; type: functional
[20] = system: Pseudomonas aeruginosa; assay: Antibacterial activity against Pseudomonas aeruginosa PAO1 expressing green fluorescence protein assessed as inhibition of biofilm formation measured as reduction in biomass at 400 uM after 24 hrs by confocal laser scanning microscopic analysis relative to control; type: functional; settings: PAO1, 24 h
[21] = system: Pseudomonas aeruginosa; assay: Antibacterial activity against Pseudomonas aeruginosa PAO1 expressing green fluorescence protein assessed as inhibition of biofilm formation at 400 uM after 24 hrs by confocal laser scanning microscopic analysis; type: functional, organism-based
How it was run: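 PA01-GFP (pSMC2; grown in LB with 300 µg/mL carbenicillin) formed biofilms on stainless-steel coupons with 400 µM compound, static, 37 °C, 24 h. Coupons rinsed three times in 0.9% saline, then imaged by CLSM.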

[22] = target: T1, HTH-type quorum-sensing regulator RhlR (Pseudomonas aeruginosa (strain ATCC 15692 / PAO1 / 1C / PRS 101 / LMG12228)); assay: Agonist activity at RhlR in Pseudomonas aeruginosa PAO1 expressing RhlI assessed as effect on GFP production at 50 to 300 uM after 24 hrs by fluorescence assay relative to control; how it was run: as §4
[23] = system: Escherichia coli; assay: Toxicity in Escherichia coli RP437 assessed as planktonic growth inhibition at 200 uM up to 8 hrs; type: organism-based; settings: in vivo; how it was run: as §5
[24] = target: T2, Transcriptional activator protein LasR (Pseudomonas aeruginosa (strain ATCC 15692 / PAO1 / 1C / PRS 101 / LMG12228)); assay: Antagonist activity at LasR in Pseudomonas aeruginosa PAO1 expressing LasI assessed as inhibition of GFP production at 300 uM after 24 hrs by fluorescence assay relative to control
[25] = target: T2, Transcriptional activator protein LasR (Pseudomonas aeruginosa (strain ATCC 15692 / PAO1 / 1C / PRS 101 / LMG12228)); assay: Antagonist activity at LasR in Pseudomonas aeruginosa PAO1 expressing LasI assessed as inhibition of GFP production at 50 to 150 uM after 24 hrs by fluorescence assay
[26] = system: Pseudomonas aeruginosa; assay: Inhibition of quorum sensing system in Pseudomonas aeruginosa PAO-JP2 assessed as reduction of elastase B production after 24 hrs by congo-red staining-based assay; how it was run: as §3

| SMILES | inhibition [1] | inhibition [2] | inhibition [3] | Activity [4] | viability at 1 h, 400 µM [5] | viability at 1 h, 400 µM [6] | viability at 1 h, 400 µM [7] | inhibition [8] | Activity [9] | inhibition [12] | inhibition [13] | Activity [14] | Activity [15] | IC50 [16] | inhibition [17] | inhibition [18] | inhibition at 400 µM [20] | inhibition [21] | Activity [22] | inhibition [24] | other results |
| --- | --- | --- | --- | --- | --- | --- | --- | --- | --- | --- | --- | --- | --- | --- | --- | --- | --- | --- | --- | --- | --- |
| O=C1C=C2CCC(Br)=C2O1 | Active | Active | Active | Non-toxic | 6% | 21% | 76% | 80% | Active | Active | Active | Non-toxic | Non-toxic | > 400 µM | Active | Active | 53% | Active | – | – | Activity [10]: 165%; Activity [11]: 82.6%; inhibition [19]: inactive |
| CC1=C(Br)/C(=C\Br)OC1=O | Active | Active | Active | Toxic | < 2% | < 2% | 29% | – | – | Active | 46% | – | – | – | Active | – | – | – | inactive | – | Activity [23]: Toxic |
| O=C1C=C2CCCCC(Br)=C2O1 | Active | Active | Active | Non-toxic | 13% | 7% | 44% | 80% | inactive | Active | – | Non-toxic | Non-toxic | 140 µM | Active | Active | 50% | Active | inactive | 69% | inhibition [25]: Active |
| O=C1C=C2CCCC(Br)=C2O1 | Active | Active | Active | Non-toxic | 50% | 50% | 76% | 80% | inactive | Active | – | Non-toxic | Non-toxic | 146 µM | Active | Active | 71% | Active | inactive | 78% | inhibition [26]: Dose-dependent effect; inhibition [25]: Active; inhibition at 400 µM ([19]; PAO1, 24 h): 60% |
| O=C1C=C(Br)/C(=C/Br)O1 | – | – | – | – | – | – | – | – | – | – | – | – | Toxic | – | – | – | – | Active | – | – | – |
